We go through three compounds from paper PMC12215001 (Scientific Reports, 2025).

One test deals with NTUB1 cells. Put plainly: SRB assay, cell growth inhibition. It is filed as cell-based. The settings on record: 48 h. The method, boiled down: (§1)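 Cell lines: NTUB1 and N/P(14) in RPMI 1640, J82 in EMEM, and J82R (J82 adapted stepwise to 10 µM cisplatin); all in 10% FBS at 37 °C, 5% CO2, passage <10, mycoplasma-tested. SV-HUC-1 was grown in F12K. Cells were treated 48 h in 96-well plates, then TCA-fixed (10%) and stained with 0.4% SRB. After 1% acetic acid washes, dye was dissolved in 10 mM Tris base and read at 515 nm. GI50 = concentration giving 50% growth inhibition.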
Background: The SRB assay estimates cell density from bound dye.

For test [1], the system named is N/P(14) cells (cisplatin-resistant subline of NTUB1). The test is described as follows: SRB assay, cell growth inhibition. The test is classed as cell-based. The method, boiled down:
as §1

The next test deals with J82 cells. The test is described as follows: SRB assay, cell growth inhibition. It is filed as cell-based. The settings on record: 48 h. The method, boiled down: as §1
Test [2] deals with J82R cells (cisplatin-resistant subline of J82). Put plainly: SRB assay, cell growth inhibition. The test is classed as cell-based. As to conditions: 48 h. Put shortly: as §1
The subject of test [3] is N/P(14) cells. The test is described as follows: Western blot analysis. The test is classed as cell-based. The method, boiled down:
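N/P(14) cells were treated two ways: a concentration series for 24–48 h, or 10 µM for 6–48 h. Lysis was in SDS buffer, followed by SDS-PAGE and PVDF blotting. Probes: caspases, PARP, a CK2 substrate consensus (pS/pT)DXE antibody, and phospho-Akt (S129)/Akt and phospho-XRCC1. Bands were normalized to GAPDH as fold of control. Mean±S.D., n = 3, one-way ANOVA with Dunnett.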
On the technique in general: Immunoblotting shows a protein as a band on a membrane.

In test [4] the test system is SV-HUC-1 cells (normal uroepithelial). The test is described as follows: SRB assay, cell growth inhibition. As to conditions: SV-HUC1, 48 h. The test is classed as cell-based. Put shortly:
as §1

The target of a further test is CK2α (Homo sapiens, UniProt P68400). Put plainly: In vitro CK2α kinase activity assay. The test is classed as biochemical. As to conditions: 10-dose, threefold serial dilution starting at 100 µM, 10 µM ATP.
CK2α, sequence (P68400 whole entry): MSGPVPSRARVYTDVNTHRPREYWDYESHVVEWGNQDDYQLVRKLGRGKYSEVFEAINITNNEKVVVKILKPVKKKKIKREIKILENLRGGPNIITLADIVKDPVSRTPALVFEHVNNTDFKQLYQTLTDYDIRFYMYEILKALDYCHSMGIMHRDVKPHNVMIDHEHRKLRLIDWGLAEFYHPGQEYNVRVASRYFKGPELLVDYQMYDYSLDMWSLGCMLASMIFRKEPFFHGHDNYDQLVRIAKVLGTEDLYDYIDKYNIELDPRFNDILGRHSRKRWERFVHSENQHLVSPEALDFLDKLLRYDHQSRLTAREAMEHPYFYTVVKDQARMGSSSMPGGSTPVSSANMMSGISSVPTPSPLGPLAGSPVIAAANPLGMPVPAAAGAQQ
The test system of test [5] is N/P(14) cells. The test is described as follows: SRB assay, combination index. It is filed as cell-based. The settings on record: 48 h, CI below one indicates synergism. The method, boiled down: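 N/P(14) cells got doxorubicin or mitomycin C, with or without test compound, for 48 h. Growth was measured by SRB staining: TCA fixation, 1% acetic acid wash, Tris solubilization, absorbance at 515 nm. Combination index was computed from the combined dose–effect data; CI < 1 taken as synergism.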

Test [6] concerns N/P(14) cells. The test is described as follows: Cell cycle analysis, propidium iodide staining and flow cytometry. It is filed as cell-based. The settings on record: 24-48 h, time- and concentration-dependent. On the technique in general: A flow cytometer gives signals particle by particle.
Test [7] has as its system N/P(14) cells. The test is described as follows: RT-qPCR and Western blot of base excision repair genes. The test is classed as cell-based. The settings on record: 5 µM, 24 h (RT-qPCR). The method, boiled down:
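For mRNA, cells got 5 µM test compound for 24 h. RNA was taken by TRIzol with 1-bromo-3-chloropropane phase separation and isopropanol precipitation, reverse-transcribed, then run by green-dye qPCR with gene-specific primers (n = 3, unpaired two-tailed t-test). Protein levels were read by western blot, with band densities normalized to GAPDH.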

The test system of another test is J82R cells. Put plainly: Western blot analysis. The test is classed as cell-based. As to conditions: 24-48 h. Put shortly:
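J82R cells got the indicated test compound concentrations for 24–48 h. Proteins were extracted in SDS lysis buffer, run on SDS-PAGE, transferred to PVDF, and probed for caspase-3, -8, -9 and PARP. Band densities were normalized to GAPDH and expressed as fold of untreated control. Mean±S.D., n = 3–4, one-way ANOVA with Dunnett's test.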

As usually defined, the GI50 is the concentration giving 50% growth inhibition. Higher therefore signals less potent growth inhibition. `N.N.[Cl][Pt][Cl]` [cisplatin, reference compound]: the GI50 in the test with NTUB1 cells turned out to be 7.89 µM; in test [1] (N/P(14) cells, 48 h, SRB assay), 47.4 µM; with J82 cells it was 2580 nM; in test [2] (J82R cells, SRB assay) it was 9.47 µM.
With `O=C(O)c1ccc2c(c1)nc(Nc1cccc(Cl)c1)c1ccncc12` [CX-4945, reference compound], the PARP cleavage entry in the test on N/P(14) cells [3] (24 h) was “increased”. In the test with N/P(14) cells [3] (24 h, concentration-dependent), the “phosphorylation of the downstream targets Akt and XRCC1” value is reported as “decreased”.
In the case of `O=c1cc(-c2ccc(Oc3c(O)cc4oc(-c5ccc(O)cc5)cc(=O)c4c3O)cc2)oc2cc(O)cc(O)c12` [Hinokiflavone], the GI50 stood at 1.48 µM in [1] (NTUB1, 48 h); 0.98 µM in [2]; 4.09 µM in test [4]. Further, the CK2α kinase activity entry on CK2α is listed as “inhibited CK2α activity in a concentration-dependent manner”. For the same compound, the “combination index (CI)” value in the test on N/P(14) cells [5] (HNK with doxorubicin) and in the test with N/P(14) cells [5] (HNK with mitomycin C) was “below 1” throughout. Moreover, the “cleavage of caspase-3, caspase-8, caspase-9, and PARP” value with N/P(14) cells [3] (24-48 h) and in the test on J82R cells was “enhanced” in each case. The “phosphorylation of the CK2 substrate consensus sequence ((pS/pT)DXE)” value in the test on N/P(14) cells [3] (24 h and 48 h, concentration-dependent) was “suppressed”. The “accumulation of cells in the sub-G1 phase” value in the test with N/P(14) cells [6] is “significantly increased”. Also, in the test on N/P(14) cells [7], the “mRNA and protein levels of MUTYH, OGG1, and XRCC1” value is given as “reduced”.
